The record followed here is ChEMBL document CHEMBL2417376, “N-Heteroarylmethyl-5-hydroxy-1,2,5,6-tetrahydropyridine-3-carboxylic acid a novel scaffold for the design of uncompetitive α-glucosidase inhibitors” (Bioorg Med Chem, 2013).

Test [1] deals with Hyaluronidase (Bos taurus) (UniProt Q8SQG8+Q5E985). Nature of the test: Inhibition of bovine testes hyaluronidase using hyaluronic acid as substrate assessed as residual activity at 100 uM by nephelometric method relative to control. It is filed as protein assay. The method, boiled down: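 Hyaluronidase assayed nephelometrically per supplier-recommended protocol. Compounds added from DMSO stock (100 mM), DMSO ≤1% of total volume; activity expressed as percent of activity with DMSO alone.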

In test [2] the test system is Saccharomyces cerevisiae. Description: Inhibition of Saccharomyces cerevisiae alpha-glucosidase using pNPG as substrate assessed as residual activity at 100 uM preincubated for 20 mins followed by substrate addition measured after 45 mins relative to control. The method, boiled down: (§1)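 α-Glucosidase (0.175 U/ml) in water with compound (1 µL DMSO dilution) pre-incubated 20 min at 37 °C. Then added PBS (140 mM, pH 7.2), reduced glutathione (9 mM) and pNPG (0.9 mM). Incubated 45 min at 37 °C, read at 400 nm. % inhibition = (AC−AS)/AC×100 vs DMSO-only control. Triplicates with blanks.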

The subject of test [3] is beta-glucuronidase (Bos taurus). Nature of the test: Inhibition of bovine liver beta-glucuronidase using phenolphthalein beta-glucuronide as substrate assessed as residual activity measured liberation of phenolphthalein at 100 uM relative to control.
The nature of test [4]: Uncompetitive inhibition of Saccharomyces cerevisiae alpha-glucosidase using pNPG as substrate by Cornish-Bowden plot analysis.
Test [5] deals with Saccharomyces cerevisiae. Nature of the test: Uncompetitive inhibition of Saccharomyces cerevisiae alpha-glucosidase using pNPG as substrate at 0.17 to 100 uM by Lineweaver-Burk plot analysis.
Test [6] has as its system Saccharomyces cerevisiae. Description: Uncompetitive inhibition of Saccharomyces cerevisiae alpha-glucosidase using pNPG as substrate at 0.17 to 100 uM by Dixon plot analysis.
The nature of test [7]: Inhibition of Saccharomyces cerevisiae alpha-glucosidase using pNPG as substrate at 100 uM preincubated for 20 mins followed by substrate addition measured after 45 mins. The method, boiled down: as §1
In test [8] the test system is Saccharomyces cerevisiae. Description: Uncompetitive inhibition of Saccharomyces cerevisiae alpha-glucosidase using maltose as substrate assessed as ratio of Kik to Kiv at 8 uM. In a few lines: (§2)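 Maltose as substrate in the α-glucosidase protocol (20 min preincubation with inhibitor at 37 °C, then substrate incubation at 37 °C). Reaction stopped at 95 °C for 3 min, and released glucose measured with an HK/G6P-DH glucose kit. Vmax and Km by Lineweaver-Burk; Kik/Kiv ratio per Yang et al.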

Test [9] deals with Saccharomyces cerevisiae. Description: Uncompetitive inhibition of Saccharomyces cerevisiae alpha-glucosidase using maltose as substrate assessed as ratio of Kik to Kiv at 4 uM. In a few lines:
as §2

Test [10] concerns Saccharomyces cerevisiae. Nature of the test: Uncompetitive inhibition of Saccharomyces cerevisiae alpha-glucosidase using maltose as substrate assessed as ratio of Kik to Kiv at 2.4 uM. The method, boiled down: as §2
For test [11], the system named is Saccharomyces cerevisiae. Nature of the test: Uncompetitive inhibition of Saccharomyces cerevisiae alpha-glucosidase using maltose as substrate assessed as ratio of Kik to Kiv at 2 uM. In a few lines:
as §2

For test [12], the system named is Saccharomyces cerevisiae. Nature of the test: Uncompetitive inhibition of Saccharomyces cerevisiae alpha-glucosidase using maltose as substrate assessed as ratio of Kik to Kiv at 1.6 uM. In a few lines: as §2
In test [13] the test system is Saccharomyces cerevisiae. Nature of the test: Uncompetitive inhibition of Saccharomyces cerevisiae alpha-glucosidase using maltose as substrate assessed as ratio of Kik to Kiv at 1.2 uM. In a few lines: as §2
The subject of test [14] is Saccharomyces cerevisiae. Nature of the test: Uncompetitive inhibition of Saccharomyces cerevisiae alpha-glucosidase using pNPG as substrate assessed as ratio of Kik to Kiv at 8 uM.
Test [15] deals with Saccharomyces cerevisiae. Nature of the test: Uncompetitive inhibition of Saccharomyces cerevisiae alpha-glucosidase using pNPG as substrate assessed as ratio of Kik to Kiv at 4 uM.
Test [16] concerns Saccharomyces cerevisiae. Description: Uncompetitive inhibition of Saccharomyces cerevisiae alpha-glucosidase using pNPG as substrate assessed as ratio of Kik to Kiv at 2.4 uM.
Test [17] relates to Saccharomyces cerevisiae. Description: Uncompetitive inhibition of Saccharomyces cerevisiae alpha-glucosidase using pNPG as substrate assessed as ratio of Kik to Kiv at 2 uM.
Test [18] deals with Saccharomyces cerevisiae. Nature of the test: Uncompetitive inhibition of Saccharomyces cerevisiae alpha-glucosidase using pNPG as substrate assessed as ratio of Kik to Kiv at 1.6 uM.
For test [19], the system named is Saccharomyces cerevisiae. Description: Uncompetitive inhibition of Saccharomyces cerevisiae alpha-glucosidase using pNPG as substrate assessed as ratio of Kik to Kiv at 1.2 uM.
Test [20] has as its system Saccharomyces cerevisiae. Nature of the test: Uncompetitive inhibition of Saccharomyces cerevisiae alpha-glucosidase using maltose as substrate at 0.17 to 100 uM by Lineweaver-Burk plot analysis. In a few lines:
as §2

Test [21] deals with Saccharomyces cerevisiae. Description: Uncompetitive inhibition of Saccharomyces cerevisiae alpha-glucosidase using maltose as substrate at 0.17 to 100 uM by Dixon plot analysis.
Test [22] is described as follows: Uncompetitive inhibition of Saccharomyces cerevisiae alpha-glucosidase using maltose as substrate by Cornish-Bowden plot analysis.

Calls of active or inactive are those of the source. The rule behind the calls is not given here.

Consider `O=C(O)C1=CC(O)CN(Cc2ccccc2)C1` (configuration not stated), for which the Activity in test [1] was 101%; in [2], 95%; in test [3] it was 97%.

As for `O=C(O)C1=CCCN(Cc2ccccn2)C1`, the figures for the Activity in [1], in test [2] and in [3] were 101%, 95% and 96%, respectively.

As to `O=C(O)C1=CC(O)CN(Cc2ccccn2)C1` (configuration not stated), in test [4], the Ki amounted to 5300 nM. In [5], the “uncompetitive inhibition (Lineweaver-Burk)” value (“uncompetitive inhibition” below) was “Active”. Also, the “Inhibition type (qualitative)” value in [6] was “Active”. The compound also gave an IC50 in test [7] of 2000 nM. For the same compound, the Activity in test [1] came out at 101%; in [2], 2%; in test [3], 103%.

For the compound `COC(=O)C1=CC(O)CN(Cc2cccnc2)C1` (configuration not stated), the Activity in [1] was determined as 99%; in [2] it was 105%; in [3] it was 102%.

Regarding `O=C(O)C1=CCCN(Cc2ccccc2)C1`, the Activity in test [1] came out at 100%; in [2], 97%; in test [3], 89%.

As to `O=C(O)C1=CC(O)CN(Cc2ccncc2)C1` (configuration not stated), the Ki in test [4] was found to be 10200 nM. For the same compound, the “uncompetitive inhibition” value in test [5] is “Active”. For the same compound, the “Inhibition type (qualitative)” value in test [6] was “Active”. This compound displayed a half-inhibitory concentration (IC50) in test [7] of 2000 nM. The figures for the Activity in [1], in [2] and in test [3] were 104%, 3% and 103%, respectively.

`O=C(O)[C@H]1CN(Cc2ccccc2)CC[C@H]1O`: the Activity in [1] is 100%; in [2], 82%; in [3], 102%.

In turn, `O=C(O)C1=CC(O)CN(Cc2cc(=O)[nH]c(=O)[nH]2)C1` (configuration not stated) registered a Ki in test [4] of 12500 nM. For the same compound, the “uncompetitive inhibition” value in test [5] is “Active”. Further, the “Inhibition type (qualitative)” value in [6] was “Active”. Besides, half-maximal inhibition in test [7] (IC50) required 2000 nM. Besides, the Activity in test [1] is 100%; in test [2], 3%; in test [3], 102%.

Regarding `CCOC(=O)C1CN(Cc2ccccc2)CCC1O` (mixture of isomers), the Activity in test [1] came to 103%; in test [2] it was 100%; in test [3] it was 95%.

Consider `O=C(O)[C@H]1CN(Cc2ccccn2)CC[C@H]1O`, for which the Activity in test [1] stood at 100%; in test [2] it was 95%; in test [3] it was 103%.

For `O=C(O)C1=CCCN(Cc2cccnc2)C1`, the Activity is 99% in test [1], 102% in [2] and 102% in test [3].

`O=C(O)[C@H]1CN(Cc2ccncc2)CC[C@H]1O`: the Activity is 100% in test [1], 85% in [2] and 108% in test [3].

Take `O=C(O)C1=CCCN(Cc2nc3ccccc3[nH]2)C1`: the Activity in [1] came to 100%; in test [2], 93%; in [3], 100%.

Take `COC(=O)C1=CC(O)CN(Cc2ccccn2)C1` (configuration not stated): the Activity in test [1] turned out to be 100%; in test [2], 97%; in test [3], 103%.

Take `CCOC(=O)N1C=C(C(=O)OC)CCC1`: the Activity was found to be 100% in test [1], 109% in [2] and 96% in test [3].

As for `COC(=O)C1=CC(O)CN(Cc2ccncc2)C1` (configuration not stated), the Activity turned out to be 99% in test [1], 94% in [2] and 105% in test [3].

`COC(=O)C1=CC(O)CN(Cc2cc(=O)[nH]c(=O)[nH]2)C1` (configuration not stated): the values for the Activity in test [1], in test [2] and in [3] were 100%, 95% and 97%, respectively.

As to `O=C(O)C1=CC(O)CN(Cc2cccnc2)C1` (configuration not stated), the Ratio was 1.47 in [8]; 1.2 in test [9]; 1.07 in test [10]; 1.09 in [11]; 1.04 in test [12]; 1.05 in test [13]. The Ratio is 1.72 in test [14]; 1.49 in test [15]; 1.25 in test [16]; 0.998 in [17]; 1.09 in test [18]; 1.03 in [19]. In addition, the inhibition result in test [20] and in test [21] was “Active” throughout. Also, the Ki in test [22] is 800 nM; in test [4] it was 1200 nM. Also, the “uncompetitive inhibition” value in test [5] was “Active”. Also, the “Inhibition type (qualitative)” value in [6] is “Active”. Also, half-maximal inhibition in test [7] (IC50) required 2340 nM. For the same compound, the Activity in [1] worked out at 102%; in test [2], 2%; in [3], 100%.

In the case of `O=C(O)C1=CCCN(Cc2cc(=O)[nH]c(=O)[nH]2)C1`, the Activity in test [1] was 102%; in test [2] it was 97%; in [3], 100%.

Regarding `COC(=O)C1=CC(O)CN(Cc2ccccc2)C1` (configuration not stated), the results for the Activity in [1], in [2] and in [3] were 99%, 92% and 93%, respectively.

Consider `O=C(O)[C@H]1CN(Cc2cccnc2)CC[C@H]1O`, for which the Activity turned out to be 100% in [1], 97% in test [2] and 104% in test [3].

Consider `O=C(O)C1=CCCN(Cc2ccncc2)C1`, for which the Activity in test [1] was 99%; in test [2] it was 99%; in test [3] it was 95%.
